TRPC6 inhibitor – mouse TRPC6 channel inhibitors, primary screen, cell-based, HEK293, membrane potential dye; Short transient receptor potential channel 6 (Mus musculus), Q61143; ACh-evoked depolarization; stronger effect = lower value; B-score at 10 µM; 310,000 compounds, 1.1% hits; AID 2553, 2010;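 active means B-score under library mean minus 3 SD, initial fluorescence not abnormally high, positive integrated signal ratio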;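 further: B-score derived from integrated fluorescence ratio over the kinetic read; more negative B-score means stronger inhibition of depolarization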
TRPC4 PAM – positive allosteric modulators of TRPC4, primary screen, cell-based, mouse TRPC4beta, HEK293 mu-opioid, Fluo-4 calcium | 310,000 compounds, 0.42% hits | AID 2227, 2009 | B-score at 10 µM | DAMGO EC20, Fluo-4 Ca2+ flux; stronger effect = higher value | Short transient receptor potential channel 4 (Mus musculus), Q9QUQ5;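 active means B-score of calcium response area above 5 SD of library B-scores, with initial fluorescence ratio within 5 SD of library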;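 further: B-score of integrated fluorescence ratio over time as area under calcium response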
TRPC4 block – inhibitors of mouse TRPC4 channel, primary screen, Fluo4 calcium, HEK293 TRPC4beta/mu-opioid cells | DAMGO-evoked Fluo4 calcium flux; stronger effect = lower value | B-score at 10 µM | 300,000 compounds, 0.39% hits;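 active means B-score over 3 SD under the library average, no early fluorescence shift, positive overall ratio signal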
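Material: HEK293 cells with stable TRPC4beta plus mu-opioid receptor expression / Probe or stimulus: DAMGO in two steps, submaximal then maximal / Compound: single concentration per test compound / Technique: kinetic Fluo4 fluorescence imaging of calcium influx / Read-out: per-well B score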
TRPC6 act – mouse TRPC6 channel activators, primary screen, cell-based, HEK293, membrane potential dye; Short transient receptor potential channel 6 (Mus musculus), Q61143; HEK293-TRPC6 membrane potential dye fluorescence; stronger effect = higher value; B-score at 10 µM; 310,000 compounds, 0.13% hits; AID 2550, 2010;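 active means B-score of the integrated fluorescence ratio above library mean plus 3 SD, and starting fluorescence ratio within library mean plus 5 SD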;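 further: higher score means more depolarization so channel activation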
Kir21 block – inhibitors of mouse Kir2.1 inward-rectifier potassium channel; 310,000 compounds, 0.85% hits; B-score at 10 µM; Inward rectifier potassium channel 2 (Mus musculus), P35561; HEK293-Kir2.1, FluxOR thallium flux fluorescence; stronger effect = lower value;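 active means fluorescence ratio B-score at or below minus 3 SD of library scores, with starting-brightness B-score within 2 SD, cut at about -4.2 in these data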;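 further: channel flux triggered by added potassium and thallium sulfate stimulus; B-score of peak minus minimum fluorescence over baseline after thallium stimulus; more negative B-score means stronger Kir2.1 block with less thallium influx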
Target sequence (P35561 whole entry, looked up): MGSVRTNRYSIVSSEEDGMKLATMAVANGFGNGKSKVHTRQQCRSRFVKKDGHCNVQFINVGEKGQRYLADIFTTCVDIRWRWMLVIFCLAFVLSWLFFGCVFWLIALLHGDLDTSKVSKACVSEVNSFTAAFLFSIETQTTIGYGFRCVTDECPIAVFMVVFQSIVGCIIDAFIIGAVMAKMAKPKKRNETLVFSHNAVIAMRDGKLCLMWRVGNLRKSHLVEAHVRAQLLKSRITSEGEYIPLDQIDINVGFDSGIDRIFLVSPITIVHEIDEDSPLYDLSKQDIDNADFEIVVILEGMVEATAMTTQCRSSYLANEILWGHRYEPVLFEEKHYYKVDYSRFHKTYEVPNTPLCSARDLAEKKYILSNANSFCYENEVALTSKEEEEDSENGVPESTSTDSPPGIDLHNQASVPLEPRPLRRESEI
TRPC4 act – activators of mouse TRPC4 channel, primary screen, Fluo4 calcium, HEK293 TRPC4beta/mu-opioid cells | Short transient receptor potential channel 4 (Mus musculus), Q9QUQ5 | Fluo4 calcium fluorescence; stronger effect = higher value | B-score at 10 µM | 310,000 compounds, 0.49% hits | AID 2237, 2010;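 active means B-score above 5 SD of library B-scores, and initial fluorescence ratio not above library mean plus 5 SD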;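 further: positive B-score marks a calcium rise read as TRPC4 activation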
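Material: HEK293 stable line with TRPC4beta plus mu-opioid receptor; technique: Fluo4 calcium-sensitive dye fluorescence, kinetic, 1 Hz baseline; timing: Fluo4 dye loading 45 min at room temperature, 110 s recording; controls: assay buffer as low control, maximal DAMGO as high control; read-out: integrated baseline-normalised fluorescence ratio, converted to per-well B score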
TRPC4 sel inh 2 – second check of whether TRPC6 inhibitors also affect mouse TRPC4; shares compounds with TRPC6 inhibitor; HEK293 TRPC4/MOR, membrane potential dye fluorescence; channel activated by saturating DAMGO dose; inhibition, % at 10 µM; 920 compounds, 42% hits;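 active means compounds whose fluorescence signal differed from control wells by over 3 SD, either direction, in both duplicate plates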
TRPC4 spec – mouse TRPC4 modulation by TRPC6 hits, confirmation, selectivity assay for TRPC6 inhibitor project, cell-based, HEK293 TRPC4/mu-opioid, membrane potential dye | shares compounds with TRPC6 inhibitor | membrane potential fluorescence | activity change, negative = inhibition, % at 10 µM | 920 compounds, 61% hits;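 active means rise or fall in signal beyond 3 SD of buffer-only wells in both replicate plates, either sign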;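 further: integrated kinetic ratio of fluorescence range over baseline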
HEK293 MPD ctr 2-1 – nonspecific membrane potential effects, parental HEK293, confirmation, counter-screen for TRPC6 inhibitor project, cell-based, second counter screen. shares compounds with TRPC6 inhibitor. parental HEK293 membrane potential dye fluorescence; maximal acetylcholine challenge after compound addition. signal change vs control, % at 10 µM. 920 compounds, 31% hits;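 active means membrane potential signal moving either way by over 3 SD of the maximum-effect control, in both duplicate plates, meaning non-specific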
HEK293 MPD ctr-1 – membrane potential modulation in parental HEK293, confirmation, counter-screen for TRPC6 inhibitor project, cell-based. shares compounds with TRPC6 inhibitor. parental HEK293 membrane potential dye fluorescence. membrane potential signal change, % at 10 µM. 920 compounds, 60% hits;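 active means membrane potential signal shifting up or down by more than 3 SD of buffer-only wells, on both duplicate plates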
HEK293 MPD ctr-2 – parental HEK293 membrane potential modulation, confirmation, counter-screen for TRPC6 modulator project, cell-based. shares compounds with TRPC6 inhibitor. membrane potential dye fluorescence. membrane potential signal change, % at 10 µM. 2,400 compounds, 51% hits;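 active means membrane potential signal moves up or down beyond 5 SD from buffer-only wells, on both duplicate plates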
HEK293 MPD ctr 2-2 – parental HEK293 nonspecific activity of TRPC6 modulators, second screen; AID 488926; shares compounds with TRPC6 inhibitor; membrane potential dye fluorescence; after compound, maximal acetylcholine stimulation; 2,400 compounds, 14% hits; inhibition, % at 10 µM;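 active means membrane potential signal drops by more than 5 SD from the mean control signal, in both duplicate plates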;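 further: plate controls were acetylcholine ECmax control wells for no effect and buffer only wells for full effect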
TRPC4/MOR mod – TRPC4 modulation by TRPC6 hit compounds, confirmation, selectivity assay for TRPC6 modulator project, cell-based, HEK293 TRPC4/mu-opioid, membrane potential dye, mouse | percent change from control (negative = decrease, positive = increase), % at 10 µM | membrane potential fluorescence | AID 488927, 2010 | 2,400 compounds, 69% hits | shares compounds with TRPC6 inhibitor;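 active means membrane potential signal moved up or down beyond 5 SD of buffer control wells, in both duplicate plates, actives on both sides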;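 further: plate controls were assay buffer wells for no effect and DAMGO maximal-effect wells for full effect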
TRPC4/MOR inh 2 – mouse TRPC4 off-target activity of TRPC6 modulators, second screen | inhibition, % at 10 µM | 2,400 compounds, 55% hits | shares compounds with TRPC6 inhibitor | HEK293 TRPC4/mu-opioid, membrane potential dye fluorescence; stimulated with maximal-effect DAMGO;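 active means drop in membrane potential signal beyond 5 SD of the control wells in both duplicate plates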;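 further: TRPC4 counter screen for TRPC6 hits run under conditions tuned for TRPC6 not TRPC4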
TRPC6 block conf – mouse TRPC6 channel inhibitors, confirmation, HEK293 cells, membrane potential dye, duplicate; 3,300 compounds, 43% hits; inhibition, % at 10 µM; shares compounds with TRPC6 inhibitor; ACh-evoked depolarization; AID 488960, 2010;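 active means fluorescence ratio falls more than 5 SD below the full-stimulation control mean, in both duplicate runs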;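 further: integrated fluorescence ratio of peak minus minimum over baseline after agonist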
TRPC6 act conf – mouse TRPC6 channel activators, confirmation, HEK293 cells, membrane potential dye, duplicate; shares compounds with TRPC6 inhibitor; HEK293-TRPC6 membrane potential dye fluorescence, FDSS; activation, % at 10 µM; 2,800 compounds, 11% hits; AID 488961, 2010;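 active means ratio signal rise beyond 5 SD above unstimulated control wells' mean, seen in both duplicate runs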;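 further: plate controls were buffer EC0 wells for no effect and acetylcholine ECmax response for full effect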
* = called active by the depositor; i = inactive; nt = no result given. Shown are actives, neighbours in structure and some others; about 2.9% of the full set was active somewhere.

SMILES	TRPC6 inhibitor	TRPC4 PAM	TRPC4 block	TRPC6 act	Kir21 block	TRPC4 act	HEK293 MPD ctr-2	HEK293 MPD ctr 2-2	TRPC4/MOR mod	TRPC4/MOR inh 2	TRPC6 block conf	TRPC6 act conf	others
CCn1cc(C(=O)NCCCN2CCCC(C)C2)c(=O)c2cc(S(=O)(=O)N(C)C3CCCCC3)ccc21 (stereo not drawn)	i	i	i	i	-0.94	i	nt	nt	nt	nt	nt	nt
C=CCN(Cc1ccc(OC)c(OC)c1)C(=O)c1cc2cc(F)ccc2[nH]1	i	i	i	i	1.4	i	nt	nt	nt	nt	nt	nt
COc1ccc(C2C(C(C)=O)=C(O)C(=O)N2c2ccc(F)cc2)cc1 (stereo not drawn)	i	i	i	i	0.3	i	nt	nt	nt	nt	nt	nt
Cc1ccc(NC(=O)COCC(=O)Nc2ccc(F)cc2)cc1	i	i	i	i	0.25	i	nt	nt	nt	nt	nt	nt
O=C1/C(=C\c2ccc(C(F)(F)F)cc2)CSc2sccc21	-5*	i	i	i	0.01	i	i	i	8.5%*	i	i	i
CCN(CC)CCCN(C(=O)c1ccco1)c1nc(-c2ccc(Cl)cc2)cs1	-7.5*	i	i	i	-6.2*	i	nt	nt	nt	nt	60%*	i	TRPC4 sel inh 2=26%*;TRPC4 spec=-13%*;HEK293 MPD ctr 2-1=i;HEK293 MPD ctr-1=-154%*
CCCCc1ccc(NC(=O)C(=O)NCCN2CCN(C(=O)c3ccc([N+](=O)[O-])cc3)CC2)cc1	i	i	i	i	-0.02	i	nt	nt	nt	nt	nt	nt
CCN(CC)c1ccc2cc(-c3nc4ccccc4n3C)c(=O)oc2c1	i	i	i	i	-2.9	i	nt	nt	nt	nt	nt	nt
CCN(CC)CCC#CC(O)(c1ccccc1)c1ccccc1	-8.8*	i	i	i	-2.3	i	nt	nt	nt	nt	63%*	nt	TRPC4 sel inh 2=i;TRPC4 spec=6.4%*;HEK293 MPD ctr 2-1=-9.0%*;HEK293 MPD ctr-1=8.6%*
COc1ccc(NC(=O)CSc2ccc(-c3cccnc3)nn2)c(OC)c1	i	i	i	i	0	i	nt	nt	nt	nt	nt	nt
Cc1cccn2c(=O)c3cc(C(=O)NCCN4CCOCC4)c(=N)n(CCc4ccccc4)c3nc12	-5.5*	i	i	i	-0.28	i	i	104%*	i	52%*	i	i
CC(C)(C)NCc1cc(Cl)ccc1OCc1cccs1	-8*	i	i	i	-2	i	nt	nt	nt	nt	108%*	nt	TRPC4 sel inh 2=40%*;TRPC4 spec=58%*;HEK293 MPD ctr 2-1=30%*;HEK293 MPD ctr-1=32%*
CN(C)CCNc1c2c(nc3ccccc13)CCC2	-9.1*	i	i	i	0.21	i	-202%*	110%*	-36%*	77%*	74%*	i
Cc1nc2c(C)cccc2c2c1CCN2c1ccccc1F	-5.8*	i	i	i	-0.67	i	-143%*	i	-20%*	58%*	50%*	i
CN(C)CCN(C(=O)c1cc(Cl)sc1Cl)c1nc2ccc(F)cc2s1	i	i	i	i	-0.47	i	nt	nt	nt	nt	nt	nt
COc1ccc(NC(=O)CCCCCN2C(=O)[C@@H]3Cc4ccccc4CN3C2=O)cc1Cl	-7.4*	i	i	i	0.63	i	i	i	i	i	i	i
Oc1c(/C=N/c2ccccn2)sc2ccccc12	-9.1*	i	i	i	-0.04	i	170%*	i	30%*	i	i	nt
COc1ccccc1Nc1nc(N)nc(CSC(=S)N2CCCCC2C)n1 (stereo not drawn)	-7.8*	i	i	i	-0.17	i	nt	nt	nt	nt	i	i	TRPC4 sel inh 2=i;TRPC4 spec=i;HEK293 MPD ctr 2-1=i;HEK293 MPD ctr-1=i
O=C(c1ccccc1)N1CCN(C2C3CC4CC(C3)CC2C4)CC1 (stereo not drawn)	-9.6*	i	i	i	-3.2	i	nt	nt	nt	nt	i	nt	TRPC4 sel inh 2=i;TRPC4 spec=2.6%*;HEK293 MPD ctr 2-1=i;HEK293 MPD ctr-1=6.7%*
c1ccc(Nc2nc(NCC3CCCO3)c3ccccc3n2)cc1 (stereo not drawn)	-8.8*	i	-6*	i	-15*	i	nt	nt	nt	nt	53%*	i	TRPC4 sel inh 2=31%*;TRPC4 spec=-15%*;HEK293 MPD ctr 2-1=i;HEK293 MPD ctr-1=-135%*

High-throughput results as filed in PubChem.
